Only some compounds are listed: those with a hit (about 3.5% of all), similar ones and a draw of the others.
MrgX1 ag – agonists of human MrgX1 receptor; Q96LB2; MrgX1-HEK293 cells, Fluo-4 calcium fluorescence, agonist mode; hits give high values; B-score at 10 µM; 0.44% of 310,000 active;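 active means calcium response B-score plate-corrected fluorescence ratio at least 3 library SD, with starting fluorescence B-score inside 5 SD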
Target sequence (Q96LB2 whole entry, looked up): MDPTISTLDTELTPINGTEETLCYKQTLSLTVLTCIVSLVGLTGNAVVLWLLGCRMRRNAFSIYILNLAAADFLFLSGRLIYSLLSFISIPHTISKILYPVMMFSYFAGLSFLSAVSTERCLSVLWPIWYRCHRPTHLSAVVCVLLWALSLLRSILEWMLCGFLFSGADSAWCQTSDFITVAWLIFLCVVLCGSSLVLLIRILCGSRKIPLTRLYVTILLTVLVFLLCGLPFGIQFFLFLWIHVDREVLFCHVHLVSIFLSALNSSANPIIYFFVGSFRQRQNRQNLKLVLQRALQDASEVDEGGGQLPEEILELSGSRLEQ
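Assay system: stable human MrgX1 HEK293 cell line. Quantity: 15,000 cells per well. Schedule: cells plated overnight, dye loaded 0.5 h 37 °C, 0.5 h room temperature. Detection: Fluo-4 NW calcium-flux fluorescence, kinetic read. Read-out basis: peak-minus-minimum fluorescence over baseline, converted to B scores. Control set: positive and negative control wells on each plate.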
RGS4 inh – inhibitors of human RGS4 | HEK293 M3R/RGS4 inducible, Fluo-4 calcium flux; hits give high values; triggered by carbachol at its EC20 | 0.45% of 310,000 active | B-score at 10 µM | AID 463165;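 active means B-score, a plate-corrected calcium signal, over three deviations above library mean, with baseline fluorescence within five deviations of library mean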;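 further: RGS4 expression induced by doxycycline in cells with stable M3 receptor; B-score is computed from the integrated fluorescence ratio over baseline after carbachol; higher B-score means a larger calcium signal and so more RGS4 inhibition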
Target sequence (P49798 whole entry, looked up): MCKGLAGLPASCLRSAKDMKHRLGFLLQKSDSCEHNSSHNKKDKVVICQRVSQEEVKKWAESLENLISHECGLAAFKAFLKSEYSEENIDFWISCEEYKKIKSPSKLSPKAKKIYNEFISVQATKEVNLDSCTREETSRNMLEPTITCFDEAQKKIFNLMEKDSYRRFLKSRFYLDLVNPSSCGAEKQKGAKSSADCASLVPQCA
MrgX1 allo act – allosterically activates human MrgX1 receptor signaling; Q96LB2; MrgX1-HEK293, Fluo-4 calcium flux, FDSS; hits give high values; B-score at 10 µM; 0.63% of 310,000 active; AID 588675;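 active means plate-corrected calcium response at least 3 library SD above typical, normal starting fluorescence, not activating the receptor alone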;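 further: compound read alongside a low EC10 to EC30 dose of BAM8-22 agonist; peak minus trough fluorescence over baseline measured at the second addition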
MrgX1 antag – antagonists of human MrgX1 receptor | MRGX1-HEK293 calcium flux, Fluo-4, BAM8-22 antagonism; hits give low values | B-score at 10 µM | 1.3% of 310,000 active;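 active means calcium-response B-score plate-corrected more than 3 library SD below zero, starting fluorescence within 5 deviations, no agonist response on first addition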;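 further: peak minus trough fluorescence over baseline after final BAM8-22 challenge near maximal dose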
RGS4 act – RGS4 potentiation or activation; HEK293 M3R/inducible RGS4, carbachol calcium flux Fluo4; hits give low values; B-score at 10 µM; 0.92% of 310,000 active; AID 463111;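 active means B-score of the integrated calcium signal more than 4 SD below the library mean, with starting fluorescence not abnormally high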;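 further: negative B-score means reduced calcium response which marks RGS4 activation or potentiation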
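Material: Inducible-RGS4 HEK293 cells carrying M3 receptor; also added: carbachol at ECmax as muscarinic agonist stimulus; incubation: compound preincubation 20 min at room temperature before agonist; signal: Fluo4-AM (2 µM) calcium-flux fluorescence, kinetic read; measure: integrated calcium ratio converted to B score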
RGS4 inh valid – validation of RGS4 inhibitors. calcium response, % at 10 µM. HEK293 M3R/RGS4, carbachol calcium Fluo-4 fluorescence; carbachol added at its EC20; 0 = buffer wells, 100 = carbachol control. shares compounds with RGS4 inh. 65% of 1,700 active;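 active means duplicate-averaged calcium response above the buffer-only control mean plus 5 SD of those controls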;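 further: integrated fluorescence ratio F max minus min over baseline F0; higher response in RGS4-induced cells means RGS4 inhibition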
M3R Ca ctr – checks RGS4 inhibitor effects in non-induced HEK293 M3R cells; activity (percent), % at 10 µM; carbachol calcium Fluo-4; submaximal (EC20) carbachol stimulus; buffer wells 0%, carbachol control wells 100%; 20% of 1,900 active; AID 493000; shares compounds with RGS4 inh; call rule not given here;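 further: RGS4 induction absent so cells express M3R without RGS4; higher means more calcium signal and flags a non-specific hit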
M3R basal Ca ctr – second counter-screen for RGS4 inhibitors: non-induced cells without carbachol; AID 493001; HEK293 M3R/RGS4 non-induced, Fluo-4 calcium, no carbachol; normalised: buffer wells 0%, carbachol wells 100%; 22% of 1,900 active; shares compounds with RGS4 inh; calcium response (agonist-mode artifact), % at 10 µM;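 active means duplicate-averaged calcium rise in uninduced cells above buffer wells' mean plus 5 SD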
Numbers without * were called inactive; i = inactive; / = no result given.

SMILES	MrgX1 ag	RGS4 inh	MrgX1 allo act	MrgX1 antag	RGS4 act	RGS4 inh valid	M3R Ca ctr	M3R basal Ca ctr
O=C(CN1C(=O)CCC1=O)Nc1nc(-c2ccc3ccccc3c2)cs1	i	8*	i	i	i	5.0%*	i	i
CCn1c2ccccc2c2cc(/C=N/NC(=O)c3ccc(O)cc3)ccc21	i	i	i	-6.3*	i	/	i	i
O=C(Nc1cccc(-c2csc(Nc3cccc(C(F)(F)F)c3)n2)c1)c1ccccc1	i	i	i	i	i	/	/	/
Cc1ccc(N=Nc2c(N)n[nH]c2N)cc1	i	i	i	i	i	/	/	/
COc1ccc(N2CCN(C(=O)Cc3csc(NC(=O)Nc4ccccc4OC)n3)CC2)cc1	i	i	i	i	i	/	/	/
Cc1cccc(NCC(=O)N/N=C\c2cccc(Oc3ccccc3)c2)c1	i	i	i	i	i	/	i	i
O=C(Oc1cccc2cccnc12)c1cccs1	i	7.3*	i	i	i	48%*	i	i
O=C1CC(=O)Nc2cc(S(=O)(=O)Nc3ccc(Cl)c(C(F)(F)F)c3)ccc2N1	i	i	i	i	i	/	/	/
COc1ccc(/C=N/NS(=O)(=O)c2ccc(F)cc2)cc1COc1cc(F)ccc1[N+](=O)[O-]	i	i	i	i	i	/	/	/
Cc1onc(-c2ccccc2)c1C(=O)N/N=C/C=C/c1ccccc1	i	i	i	i	i	/	/	/
COc1ccccc1N1CCN(Cc2cn[nH]c2-c2ccc(F)cc2)CC1	i	i	i	i	i	i	50%*	i
Cc1cc(C)cc(N(CC(=O)Nc2ccc(C(F)(F)F)cc2)S(=O)(=O)c2c(C)[nH]c(=O)[nH]c2=O)c1	i	6.5*	i	i	i	i	i	i
Cc1c(Cl)ccc2sc(NC(=O)C3CC3)nc12	i	6.2*	i	i	i	8.0%*	i	i
O=C1NC(=S)N/C1=C/c1cccc2ccccc12	i	i	i	i	i	/	/	/
O=C(CSc1nc(=O)[nH]c2c1CCCC2)Nc1ccc(F)cc1F	i	i	i	i	i	/	/	/
COc1cc(NS(=O)(=O)c2ccc(Nc3nc(-c4cccc([N+](=O)[O-])c4)cs3)cc2)nc(OC)n1	i	i	i	i	i	/	30%*	i
N#CC1=C(N)Oc2c(O)cc3ccccc3c2C1c1ccsc1 (centres undefined)	i	14*	i	i	i	40%*	33%*	i
COc1ccc(/C=C2\CCC/C(=C\C=N\N(C)C)C2=O)cc1	i	i	i	i	i	/	/	/
CCOc1cc(/C=N/NC(=O)c2cc(-c3cccc(OC)c3)nc3ccccc23)ccc1O	i	i	i	i	i	/	/	/
O=C(CCN1CCOCC1)c1ccccc1	i	i	i	i	i	i	36%*	23%*
Cc1cccc2sc(NNC(=O)c3ccc(S(=O)(=O)N4CCc5ccccc5C4)cc3)nc12	i	i	i	i	i	/	i	i
Cc1ccc(S(=O)(=O)Nc2cc(=O)[nH]c(SCC(=O)Nc3cccc(C)c3)n2)cc1	i	i	i	i	i	/	/	/
CN=C(NC1CCCCC1)c1ccc([N+](=O)[O-])cc1	i	i	i	i	i	/	/	/
O=[N+]([O-])c1ccc(OCC(O)CN(C2CCCCC2)C2CCCCC2)cc1 (centres undefined)	i	i	i	i	i	/	/	/
CCN(CC)C(=O)Oc1ccc2ccccc2c1Cl	i	i	i	i	i	/	/	/
SMILES	MrgX1 ag	RGS4 inh	MrgX1 allo act	MrgX1 antag	RGS4 act	RGS4 inh valid	M3R Ca ctr	M3R basal Ca ctr
CCCCN(C(=O)c1ccc(Br)o1)C1CCS(=O)(=O)C1 (centres undefined)	i	i	i	i	i	/	/	/
CCOc1ccccc1NC(=O)N1CCc2ccccc2C1	i	i	i	i	i	/	/	/
O=C1CCCC2=C1C(c1ccccc1)C1C(=O)c3ccccc3C1=N2 (centres undefined)	i	i	i	i	i	/	/	/
CN(C)c1cc2c(cc1NC(=O)c1ccccc1Cl)n(C)c(=O)n2C	i	i	i	i	i	/	/	/
CN(C)S(=O)(=O)c1cccc(NC(=O)c2cc(=O)[nH]c3ccccc23)c1	i	i	i	i	i	/	/	/
Cc1ccc(CSC2=NCCN2C(=O)c2ccc([N+](=O)[O-])cc2)cc1	i	i	i	i	i	/	/	/
CC(C)Cc1nnc(NC(=O)CCC(=O)NCc2ccccc2Cl)s1	i	i	i	i	i	/	/	/
Nc1nnc(SCc2ccccc2Cl)s1	i	i	i	i	i	/	/	/
CC(CCc1ccccc1)NC(=O)C(C)OC(=O)c1ccco1 (centres undefined)	i	i	i	i	i	/	/	/
CCN1CCCC1CNC(=O)c1cc(OC)c(OC)c(OC)c1 (centres undefined)	i	i	i	i	i	/	/	/
Clc1ccc(C2=Nn3c(nnc3-c3n[nH]c4c3CCC4)SC2)cc1Cl	i	10*	i	i	i	24%*	i	i
Cc1cnc(CNC(=O)C2CCC(=O)N(CCc3cccc(F)c3)C2)[nH]1 (centres undefined)	i	i	i	i	i	/	/	/
